Compound activity: PubChem, several laboratories
This is a sample that favours compounds with a hit; in the whole collection about 2% have one here.
GSTO1 inh: inhibitors of recombinant GSTO1, primary screen, counter-screen for RBBP9 inhibitor project, biochemical, fluorescence polarization; inhibition, % at 5.96 µM; activity-based probe fluorescence polarization; Glutathione S-transferase omega-1 (Homo sapiens), P78417; hit rate 1.1% among 300,000; AID 1974, 2009;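 active = inhibition above the campaign mean inhibition plus 3 SD, cut at about 35% in these data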
Target sequence (P78417 whole entry, looked up): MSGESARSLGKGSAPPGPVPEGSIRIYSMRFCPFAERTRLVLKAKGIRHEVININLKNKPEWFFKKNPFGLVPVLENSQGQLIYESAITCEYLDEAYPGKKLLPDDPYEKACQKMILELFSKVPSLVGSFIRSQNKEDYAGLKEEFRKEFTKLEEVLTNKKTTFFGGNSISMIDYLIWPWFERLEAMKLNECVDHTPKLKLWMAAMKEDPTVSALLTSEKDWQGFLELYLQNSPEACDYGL
PAD4 inh: human PAD4 inhibitors, primary screen, biochemical, fluorescence polarization, 1536-well format; inhibition, % at 6.36 µM; Protein-arginine deiminase type-4 (Homo sapiens), Q9UM07; recombinant PAD4, RCA probe fluorescence polarization; hit rate 0.41% among 330,000;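 active = percent inhibition above a cutoff equal to the mean of all tested compounds plus 3 SD, cut at about 15% in these data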
CTSL1 counter: Fasciola hepatica cathepsin L1 inhibitors, primary screen, counter-screen for PFM18AAP inhibitor project, biochemical, QFRET, fluorogenic peptide substrate | inhibition, % at 5.96 µM | AID 1906, 2009 | hit rate 0.49% among 300,000 | recombinant F. hepatica cathepsin L1, Z-Leu-Arg-MCA fluorescence;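 active = inhibition above the mean of all tested compounds plus 3 SD, set per screening campaign, cut at about 17% in these data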
PP5 inh: PP5 phosphatase inhibitors, primary screen, biochemical, fluorescence | Serine/threonine-protein phosphatase 5 (Homo sapiens), P53041 | purified PP5c, OMFP substrate fluorescence | inhibition, % at 6.7 µM | hit rate 0.18% among 320,000 | AID 1987, 2009;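 active = inhibition above the campaign's mean inhibition across all tested compounds plus 3 SD, cut at about 9.5% in these data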
UCH37 DUB inh: inhibitors of human UCH37 deubiquitinase, primary screen, biochemical, Ub-AMC cleavage, fluorescence; purified proteasome/UCH37; inhibition, % (concentration not given with the values); hit rate 0.33% among 330,000;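 active = mean inhibition over replicate wells above about 20%, limit read from the data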
Target sequence (Q9Y5K5 whole entry, looked up): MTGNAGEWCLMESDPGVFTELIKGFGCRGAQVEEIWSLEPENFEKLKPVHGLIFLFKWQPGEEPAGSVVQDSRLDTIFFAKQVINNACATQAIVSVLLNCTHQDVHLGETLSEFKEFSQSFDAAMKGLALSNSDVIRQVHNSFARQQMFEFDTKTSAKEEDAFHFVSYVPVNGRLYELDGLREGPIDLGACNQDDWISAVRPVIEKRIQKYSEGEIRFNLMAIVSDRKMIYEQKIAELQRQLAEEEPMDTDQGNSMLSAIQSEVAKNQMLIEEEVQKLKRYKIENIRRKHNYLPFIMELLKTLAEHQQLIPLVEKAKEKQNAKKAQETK
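System: Proteasome-associated human UCH37 deubiquitinase; Input: 0.15 nM proteasome in added enzyme buffer; Also added: Ub-AMC substrate from 1 µM stock; Incubation: 30 min compound-proteasome preincubation then 25 min substrate reaction, room temperature; Detection: fluorescence, ex 355 nm, em 460 nm; Read-out: % inhibition of Ub-AMC cleavage fluorescence; Benchmarks: no-proteasome and no-compound wells.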
Apaf-1 inh: inhibitors of human Apaf-1 apoptosome, primary screen, biochemical, DEVD-Rh110 fluorescence, uHTS. inhibition, % at 20 µM. hit rate 0.71% among 330,000. reconstituted apoptosome caspase-3 activity; active = inhibition of at least 40% at 20 µM
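Material: cell-free apoptosome with Apaf-1, procaspase-3 and caspase-9; Buffer or medium: Hepes pH 7.5 with detergent and BSA; Reagent: cytochrome c trigger plus (Z-DEVD)2-Rh110 caspase-3 substrate; Times: compound with Apaf-1, dATP, procaspase-3 30 min, then 50 min reaction, room temperature; Technique: Rh110 fluorescence intensity.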
Apaf-1 inh conf: Apaf-1 inhibitors, single-dose retest, confirmation, biochemical, fluorescence, DEVD-Rh110, 20 µM. shares compounds with Apaf-1 inh. reconstituted apoptosome, caspase-3 DEVD-Rh110 fluorescence. inhibition, % at 20 µM. hit rate 25% among 1,800. AID 504614, 2011;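 active = mean inhibition of at least 40% at 20 µM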
Rh110 interf inh: Rh110 fluorescence interference by putative Apaf-1 inhibitors, confirmation, artefact control for Apaf-1 inhibitor project, biochemical, 20 µM | shares compounds with Apaf-1 inh | quenched caspase reaction | activation (fluorescence interference), % at 20 µM | 1,800 tested, under 10 active | AID 504615, 2011;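 active = signal rise of 40% or more at 20 µM, treated as a fluorescence artifact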
Fluor interf inh: fluorescence interference of Apaf-1 inhibitor hits, dose response, artefact control for Apaf-1 inhibitor project; shares compounds with Apaf-1 inh; fluorescence interference counterscreen, Apaf-1 assay format; IC50, µM; 460 tested, under 10 active; AID 588538, 2011; call rule not given here
UCH37 confirm: retest of human UCH37 deubiquitinase inhibitors, confirmation, biochemical, Ub-AMC cleavage rate, fluorescence; inhibition, % at 20 µM; hit rate 27% among 480; shares compounds with UCH37 DUB inh; Proteasome-bound UCH37; AID 624100, 2012;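 active = average inhibition over replicates above about 50%, so the earlier screening hit is confirmed, limit read from the data; inactive = the rest, counted as false positives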;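 also: based on cleavage rate fitted by regression over a 30 min kinetic read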
A number is an active result.

Screening CCN1/C(=C/C(C)=C/c2sc3ccccc3[n+]2CC)Sc2ccccc21 returned GSTO1 inh inactive, PAD4 inh inactive, CTSL1 counter inactive, PP5 inh 10.3, UCH37 DUB inh 27.6, Apaf-1 inh 52.7, Apaf-1 inh conf 60.6, Rh110 interf inh inactive, Fluor interf inh 51.2 and UCH37 confirm inactive.
Screening O=C1C=C(Nc2ccccc2)c2ccccc2C1=O returned UCH37 DUB inh 65.0, Apaf-1 inh 91.9, Apaf-1 inh conf 91.5, Rh110 interf inh inactive, Fluor interf inh inactive and UCH37 confirm inactive.
Screening COc1ccc(NC(=O)c2cncc(Br)c2)c(S(=O)(=O)N2CCOCC2)c1 returned GSTO1 inh inactive, PAD4 inh inactive, CTSL1 counter inactive, PP5 inh inactive, UCH37 DUB inh 35.1, Apaf-1 inh inactive and UCH37 confirm inactive.
COc1ccc(NN=C(Oc2ccc([N+](=O)[O-])cc2)C(C)=O)cc1 was read as UCH37 DUB inh inactive.
`Oc1ccc(N=Nc2ccccc2-c2nn[nH]n2)c(O)c1` gave GSTO1 inh inactive, PAD4 inh inactive, CTSL1 counter inactive, PP5 inh inactive, UCH37 DUB inh 26.9, Apaf-1 inh inactive and UCH37 confirm inactive.
For N#C/C(=C\c1ccc(N2CCOCC2)o1)C(=O)NC1CCCCC1 the results were GSTO1 inh inactive, PAD4 inh inactive, CTSL1 counter inactive, PP5 inh inactive, UCH37 DUB inh 29.6, Apaf-1 inh inactive and UCH37 confirm inactive.
`FC(F)(F)C1=Nc2cccc3cccc(c23)N1` gave UCH37 DUB inh 56.9, Apaf-1 inh 66.1, Apaf-1 inh conf 63.3, Rh110 interf inh inactive, Fluor interf inh inactive and UCH37 confirm inactive.
Screening COCCNC(=O)/C(C#N)=C/c1ccc(-c2ccc(OC)cc2[N+](=O)[O-])o1 returned GSTO1 inh inactive, PAD4 inh inactive, CTSL1 counter inactive, PP5 inh inactive, UCH37 DUB inh 51.9, Apaf-1 inh inactive and UCH37 confirm inactive.
For CC1CCN(CCCn2c(=S)[nH]c3c(sc4ccccc43)c2=O)CC1 the results were GSTO1 inh inactive, PAD4 inh inactive, CTSL1 counter inactive, PP5 inh inactive, UCH37 DUB inh inactive and Apaf-1 inh inactive.
CN(C)CCN(Cc1ccccc1)c1ccnc(N(C)C)c1C#N was read as GSTO1 inh inactive, PAD4 inh inactive, CTSL1 counter inactive, PP5 inh inactive, UCH37 DUB inh inactive and Apaf-1 inh inactive.
`C#CCOCCOCCOCCNc1nc(N2CCN(C(=O)[C@H](CCCCN)n3cc(CN)nn3)CC2)nc(N2CCN(C(=O)[C@H](CCCCN)n3cc([C@@H](N)[C@H](C)CC)nn3)CC2)n1` gave PAD4 inh inactive, UCH37 DUB inh 36.0, Apaf-1 inh 40.2, Apaf-1 inh conf inactive, Rh110 interf inh inactive and UCH37 confirm inactive.
Screening COc1ccc2c(c1)C(=O)c1ccccc1CO2 returned GSTO1 inh inactive, PAD4 inh inactive, CTSL1 counter inactive, PP5 inh inactive, UCH37 DUB inh inactive and Apaf-1 inh inactive.
`CCn1ncc(C=NNC(=O)c2cc(Cl)ccc2OC)c1C` gave UCH37 DUB inh inactive.
Cc1ccc(-c2c(C(=O)NN=Cc3cccs3)nnn2-c2nonc2N)cc1 was read as UCH37 DUB inh inactive.
`COCCNC(=O)/C(C#N)=C/c1ccc(N2CCOCC2)o1` gave GSTO1 inh inactive, PAD4 inh inactive, CTSL1 counter inactive, PP5 inh inactive, UCH37 DUB inh 37.6, Apaf-1 inh inactive and UCH37 confirm inactive.
`CCCCNC1=CC(=O)C(=O)c2ccccc21` gave GSTO1 inh 47.7, PAD4 inh inactive, CTSL1 counter inactive, PP5 inh inactive, UCH37 DUB inh 49.0, Apaf-1 inh 95.5, Apaf-1 inh conf 83.9, Rh110 interf inh inactive, Fluor interf inh inactive and UCH37 confirm inactive.
For Cc1ccc(C(=O)NN=Cc2ccc([N+](=O)[O-])o2)cn1 the results were UCH37 DUB inh inactive.
CCOC(=O)c1c(N=Cc2cc(OC)cc([N+](=O)[O-])c2O)sc(C)c1C was read as UCH37 DUB inh inactive.
Screening Cc1[nH][nH]c(=O)c1C(c1ccc(-c2ccc(Cl)c(Cl)c2)o1)c1c(C)[nH][nH]c1=O returned GSTO1 inh 34.9, PAD4 inh inactive, CTSL1 counter inactive, PP5 inh inactive, UCH37 DUB inh 42.1, Apaf-1 inh 78.8, Apaf-1 inh conf inactive, Rh110 interf inh inactive and UCH37 confirm inactive.
CC1CC(=O)C(C2c3ccccc3CCN2C(=O)CCl)C(=O)C1 (configuration not stated) was read as GSTO1 inh inactive, PAD4 inh inactive, CTSL1 counter inactive, PP5 inh inactive, UCH37 DUB inh inactive and Apaf-1 inh inactive.
Screening Cc1ccc(NC(=S)NNC(=O)CSc2nnc(-c3ccc(Cl)cc3)n2C2CCCCC2)cc1 returned GSTO1 inh inactive, PAD4 inh inactive, CTSL1 counter inactive, PP5 inh inactive, UCH37 DUB inh inactive and Apaf-1 inh inactive.
[O-][n+]1cccc2c(Br)cc(Br)c(O)c21 was read as GSTO1 inh 46.3, PAD4 inh inactive, CTSL1 counter inactive, PP5 inh inactive, UCH37 DUB inh 45.3, Apaf-1 inh 72.9, Apaf-1 inh conf inactive, Rh110 interf inh inactive and UCH37 confirm inactive.
N#C/C(=C\c1ccc(N2CCOCC2)o1)C(=O)NCC1CCCO1 (configuration not stated) was read as GSTO1 inh inactive, PAD4 inh inactive, CTSL1 counter inactive, PP5 inh inactive, UCH37 DUB inh 30.7, Apaf-1 inh inactive and UCH37 confirm inactive.
Cc1cc(N=Nc2ccccc2C(=O)O)c(C)c(C)c1O was read as GSTO1 inh inactive, PAD4 inh inactive, CTSL1 counter inactive, PP5 inh inactive, UCH37 DUB inh 25.4, Apaf-1 inh inactive and UCH37 confirm inactive.
Cc1nc(N2CCN(c3ccccn3)CC2)c2c(C)c(C(=O)Nc3c(F)cc(F)cc3Br)sc2n1 was read as GSTO1 inh inactive, PAD4 inh inactive, CTSL1 counter inactive, PP5 inh inactive, UCH37 DUB inh inactive and Apaf-1 inh inactive.
For O=C(NN=Cc1c[nH]c2ccc(Br)cc12)c1ccccn1 the results were UCH37 DUB inh inactive.
